From ChEMBL document CHEMBL2406905, “Improving the antibacterial activity and selectivity of an ultra short peptide by hydrophobic and hydrophilic amino acid stretches” (Bioorg Med Chem Lett, 2013)
Activity calls are given as the source filed them. No cut-off for these calls is given here.

Columns and labels:
[1] = (§1) Antibacterial activity against Vibrio cholerae non-O1 non-O139 assessed as growth inhibition after 24 hrs; type: functional; conditions: for MIC90: Vibrio cholerae, non-O139, 24 h
Pseudomonas aeruginosa = assay: Antibacterial activity against Pseudomonas aeruginosa ATCC 27853 assessed as growth inhibition after 24 hrs; type: functional
Summary of the method: (§2)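 Log-phase bacteria adjusted to OD600 0.001 in nutrient broth. Peptide dilutions in 20 mM Tris–HCl pH 7.4 were added; buffer alone served as control. Incubation was 37 °C for 24 h. % inhibition was calculated from the OD600 change (24 h minus time zero) relative to the control change. MIC was the concentration giving >90% growth inhibition.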

Staphylococcus aureus = assay: Antibacterial activity against Staphylococcus aureus ATCC 25923 assessed as growth inhibition after 24 hrs; type: functional; conditions: for MIC90: Staphylococcus aureus, ATCC 25923, 24 h; summary of the method: as §2
Escherichia coli [2] = assay: Antibacterial activity against Escherichia coli ATCC 25922 assessed as growth inhibition after 24 hrs; type: functional; summary of the method: as §2
Salmonella typhi [3] = assay: Antibacterial activity against Salmonella typhi DMST 22842 assessed as growth inhibition after 24 hrs; type: functional, Salmonella enterica subsp. enterica serovar Typhi; conditions: for MIC90: Salmonella enterica, DMST 22842, 24 h
[4] = test system: Staphylococcus epidermidis; assay: Antibacterial activity against Staphylococcus epidermidis ATCC 12228 assessed as growth inhibition after 24 hrs; type: functional; conditions: for MIC90: Staphylococcus epidermidis, ATCC 12228, 24 h; summary of the method: as §2
Escherichia coli [5] = assay: Antibacterial activity against Escherichia coli ATCC 25922 assessed as appearance of blebs on cell surface at 10 X MIC after 1 min by SEM analysis; type: functional, organism-based
Summary of the method: (§3)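 Bacterial suspension at OD600 0.1 was exposed to peptide at 10× MIC for 1 min and 60 min. The negative control was 20 mM Tris–HCl buffer. Cell morphology was then examined by scanning electron microscopy.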

RAW264.7 = assay: Cytotoxicity against mouse RAW264.7 cells assessed as cell viability at 1 to 91 ug/ml after 48 hrs by MTT assay; type: cell-based; conditions: raw264.7, 48 h
Summary of the method: (§4)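 Monolayer cell viability was read by MTT. Results are given as mean ± SEM (n = 8). Significance was tested by one-way ANOVA with Scheffe's multiple range test (p < 0.05).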

Vero = assay: Cytotoxicity against african green monkey Vero cells assessed as cell viability at 1 to 91 ug/ml after 48 hrs by MTT assay; type: cell-based; conditions: chlorocebus sabaeus; summary of the method: as §4
[6] = Therapeutic index, ratio of MHC for human RBC to MIC for Vibrio cholerae non-O1 non-O139; conditions: human red blood cells (RBC), read-out: TI
Summary of the method: (§5)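 Index was calculated as MHC/MIC. MHC was the lowest peptide concentration producing 5% hemolysis of human red blood cells. MIC was the concentration giving >90% inhibition of bacterial growth (OD600) after 24 h at 37 °C in nutrient broth, with bacteria starting at OD600 0.001.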

[7] = Therapeutic index, ratio of MHC for human RBC to MIC for Staphylococcus aureus ATCC 25923; conditions: human red blood cells (RBC), read-out: TI; summary of the method: as §5
[8] = Therapeutic index, ratio of MHC for human RBC to MIC for Pseudomonas aeruginosa ATCC 27853; conditions: human red blood cells (RBC), read-out: TI; summary of the method: as §5
[9] = Therapeutic index, ratio of MHC for human RBC to MIC for Escherichia coli ATCC 25922; conditions: human red blood cells (RBC), read-out: TI; summary of the method: as §5
[10] = Therapeutic index, ratio of MHC for human RBC to MIC for Salmonella typhi DMST 22842; conditions: human red blood cells (RBC), read-out: TI; summary of the method: as §5
[11] = Therapeutic index, ratio of MHC for human RBC to MIC for Staphylococcus epidermidis ATCC 12228; conditions: human red blood cells (RBC), read-out: TI; summary of the method: as §5
[12] = Hemolytic activity in human RBC at 1 to 91 ug/ml; type: ADME, cell-based; conditions: erythrocyte
Summary of the method: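 Human red blood cells were exposed to peptide. Minimal hemolytic concentration was taken as the lowest peptide concentration producing 5% hemolysis.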

[13] = test system: Staphylococcus epidermidis; assay: Bactericidal activity against Staphylococcus epidermidis ATCC 12228 assessed as reduction in CFU at 23 ug/mL after 48 hrs; type: functional; parameters: scale not given: the % may be the effect or the level left
Summary of the method: (§6)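 After the 24 h, 37 °C broth-microdilution exposure (log-phase inoculum at OD600 0.001, peptide in 20 mM Tris–HCl pH 7.4), 5 μL from each well was plated on agar and incubated at 37 °C for 48 h. 100% bactericidal concentration was the concentration giving a 99.9% CFU reduction from the starting inoculum.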

Escherichia coli [14] = assay: Bactericidal activity against Escherichia coli ATCC 25922 assessed as reduction in CFU at 11 ug/mL after 48 hrs; type: functional; parameters: scale not given: the % may be the effect or the level left; summary of the method: as §6
Vibrio cholerae non-O1 = assay: as §1; type: functional
Salmonella typhi [15] = assay: Bactericidal activity against Salmonella typhi DMST 22842 assessed as reduction in CFU at 23 ug/mL after 48 hrs; type: functional, Salmonella enterica subsp. enterica serovar Typhi; parameters: scale not given: the % may be the effect or the level left
Summary of the method: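 Bacteria at OD600 0.001 in nutrient broth were exposed to peptide in 20 mM Tris–HCl (pH 7.4) at 37 °C for 24 h. A sample from each well was then plated on agar and incubated at 37 °C for 48 h. Bactericidal activity was taken as a 99.9% CFU reduction versus the starting inoculum.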

Salmonella typhi [16] = assay: Antibacterial activity against Salmonella typhi DMST 22842 assessed as appearance of rough and wavy cell morphology at 10 X MIC after 1 min by SEM analysis; type: functional, organism-based; conditions: Salmonella enterica subsp. enterica serovar Typhi
Summary of the method: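 Bacterial suspension (OD600 0.1) was incubated with peptide at 10×MIC for 1 and 60 min, with 20 mM Tris–HCl buffer as negative control. Cell morphology was examined by scanning electron microscopy.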

[17] = test system: Staphylococcus epidermidis; assay: Antibacterial activity against Staphylococcus epidermidis ATCC 12228 assessed as appearance of rough and wavy cell morphology at 10 X MIC after 1 min by SEM analysis; type: functional, organism-based; summary of the method: as §3
Escherichia coli [18] = assay: Bactericidal activity against Escherichia coli ATCC 25922 assessed as reduction in CFU at 46 ug/mL after 48 hrs; type: functional; parameters: scale not given: the % may be the effect or the level left; summary of the method: as §6
[19] = Pseudomonas aeruginosa, ATCC 27853, 24 h
[20] = Escherichia coli, ATCC 25922, 24 h

Substance | MIC90 [1] | MIC90 (Pseudomonas aeruginosa; [19]) | growth inhibition (GI) (Staphylococcus aureus) | MIC90 (Staphylococcus aureus) | growth inhibition (GI) (Escherichia coli [2]) | MIC90 (Escherichia coli [2]; [20]) | growth inhibition (GI) (Salmonella typhi [3]) | MIC90 (Salmonella typhi [3]) | growth inhibition (GI) [4] | MIC90 [4] | Activity (RAW264.7) | selectivity ratio [6] | selectivity ratio [7] | selectivity ratio [9] | selectivity ratio [10] | selectivity ratio [11] | Activity [12] | Activity [13] | MIC90 (Vibrio cholerae non-O1) | MIC90 (Pseudomonas aeruginosa) | further results
H-NGVQPKY-OH | > 200 µg/mL | > 200 µg/mL | <90% | > 200 µg/mL | <90% | > 200 µg/mL | <90% | > 200 µg/mL | <90% | > 200 µg/mL |  |  |  |  |  |  |  |  |  |  | growth inhibition (GI) [1]: <90%; growth inhibition (GI) (Pseudomonas aeruginosa): <90%
H-NGVQPKYKWWKWWKKWW-NH2 | 11 µg/mL | 91 µg/mL |  | 46 µg/mL |  | 11 µg/mL |  | 23 µg/mL |  | 23 µg/mL | Non-toxic | 4 | 1 | 4 | 2 | 2 | Non-toxic | 100% |  |  | Activity (Escherichia coli [5]): Active; Activity (Vero): Non-toxic; selectivity ratio [8]: 0.5; Activity (Escherichia coli [14]): 100%
H-NGVQPKYKWWKWWKKWWW-NH2 |  |  | <90% | > 91 µg/mL |  | 11 µg/mL |  | 23 µg/mL |  | 23 µg/mL |  |  | < 0.5 | 2 | 1 | 1 | Toxic | 100% | inactive | inactive | Activity (Escherichia coli [5]): Active; Activity (Salmonella typhi [15]): 100%; Activity (Escherichia coli [14]): 100%
H-NGVQPKYRWWRWWRRWW-NH2 | 46 µg/mL |  |  | 91 µg/mL |  | 46 µg/mL |  | 23 µg/mL |  | 23 µg/mL | Non-toxic | 1 | 0.5 | 1 | 2 | 2 | Non-toxic | Active |  | inactive | Activity (Salmonella typhi [16]): Active; Activity [17]: Active; Activity (Vero): Non-toxic; Activity (Escherichia coli [18]): 100%
H-NGVQPKYRWWRWWRRWW-OH |  |  | <90% | > 91 µg/mL |  | 46 µg/mL | <90% | > 91 µg/mL |  | 23 µg/mL | Toxic |  | < 0.25 | 0.5 | < 0.25 | 1 | Toxic | Active | inactive | inactive | Activity (Salmonella typhi [16]): Active; Activity [17]: Active; Activity (Vero): Toxic; Activity (Escherichia coli [18]): 100%
H-NGVQPKYRWWRWWRRWWW-OH |  |  | <90% | > 91 µg/mL | <90% | > 91 µg/mL | <90% | > 91 µg/mL |  | 91 µg/mL |  |  | < 0.25 | < 0.25 | < 0.25 | 0.25 | Toxic |  | inactive | inactive | 
H-NGVQPKYRWWRWWRRWWWW-NH2 |  | > 91 µg/mL | <90% | > 91 µg/mL | <90% | > 91 µg/mL | <90% | > 91 µg/mL |  | 91 µg/mL |  |  | < 0.06 | < 0.06 | < 0.06 | 0.06 | Toxic |  | inactive |  | selectivity ratio [8]: < 0.06; growth inhibition (GI) (Pseudomonas aeruginosa): <90%
H-NGVQPWYKWWKWWKKWW-NH2 | 91 µg/mL |  | <90% | > 91 µg/mL | <90% | > 91 µg/mL | <90% | > 91 µg/mL |  | 91 µg/mL |  | 0.06 | < 0.06 | < 0.06 | < 0.06 | 0.06 | Toxic |  |  | inactive | 
H-RWWRWWRRWW-NH2 | 23 µg/mL | 46 µg/mL | <90% | > 91 µg/mL | <90% | > 91 µg/mL | <90% | > 91 µg/mL | <90% | > 91 µg/mL |  | 0.08 | < 0.02 | < 0.02 | < 0.02 | < 0.02 | Toxic |  |  |  | selectivity ratio [8]: 0.04
H-RWWRWWRRWWW-NH2 | > 91 µg/mL |  | <90% | > 91 µg/mL |  |  | <90% | > 91 µg/mL | <90% | > 91 µg/mL |  | < 0.02 | < 0.02 |  | < 0.02 | < 0.02 | Toxic |  |  | inactive | growth inhibition (GI) [1]: <90%; MIC90 (Escherichia coli [2]): inactive
